Publication PMC11348385 (RSC Advances, 2024)
Where “and” joins values, the source holds several entries; their conditions need not be identical. Equal values may be shown once.

Columns and labels:
[1] = target: VEGFR-2 (Homo sapiens, UniProt P35968); assay: In vitro VEGFR-2 kinase assay; format: biochemical
[2] = tested on: MCF-7 cell line; assay: MTT colorimetric cytotoxicity assay, MCF-7; format: cell-based, human; settings: for IC50: Homo sapiens, MCF7, 72 h, read-out: IC50 MCF-7; for Selectivity index: folds more toxic regarding MCF-7 than VERO cells: VERO vs MCF-7; for selectivity class against MCF-7: high SI ≥ 5, moderate SI > 2, low SI < 2, vs VERO
[3] = tested on: HepG2 cell line; assay: MTT colorimetric cytotoxicity assay, HepG2; format: cell-based, human; settings: for IC50: Homo sapiens, HepG2, 72 h, read-out: IC50 HepG2; for Selectivity index: folds toxic in HepG2 than in VERO cells: VERO vs HepG2; for selectivity class against HepG2: high SI ≥ 5, moderate SI > 2, low SI < 2, vs VERO
[4] = tested on: BAX/Bcl-2 ratio; assay: BAX/Bcl-2 ratio in MCF-7 cells; format: cell-based, human; settings: MCF-7, IC50 of 4b
How it was run: (§1)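 Test compound given to MCF-7 cells for 24 h; Bax and Bcl-2 expression levels then determined. Each is expressed as fold change versus untreated control cells, and the Bax/Bcl-2 ratio is calculated from these fold changes.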

[5] = tested on: Bcl-2; assay: Bcl-2 expression level in MCF-7 cells; format: cell-based, human; settings: MCF-7, IC50 of 4b, 24 h, mean ± SEM
[6] = tested on: BAX; assay: BAX expression level in MCF-7 cells; format: cell-based, human; settings: MCF-7, IC50 of 4b
How it was run: as §1

[7] = tested on: MCF-7 cells; assay: Cell cycle distribution; format: cell-based, human; settings: MCF-7, 2.3 μM 4b, 24 h, mean ± SEM
How it was run: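 MCF-7 cells treated with 2.3 μM test compound for 24 h, harvested and stained with propidium iodide. DNA content was analysed for distribution across G1, S and G2/M phases, with an untreated control alongside. Values are mean ± SEM of three independent experiments.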

[8] = tested on: MCF-7 cells; assay: Annexin V / propidium iodide double staining apoptosis assay; format: cell-based, human; settings: MCF-7, IC50 of 4b, 24 h

VEGFR-2, sequence (P35968 20-1356): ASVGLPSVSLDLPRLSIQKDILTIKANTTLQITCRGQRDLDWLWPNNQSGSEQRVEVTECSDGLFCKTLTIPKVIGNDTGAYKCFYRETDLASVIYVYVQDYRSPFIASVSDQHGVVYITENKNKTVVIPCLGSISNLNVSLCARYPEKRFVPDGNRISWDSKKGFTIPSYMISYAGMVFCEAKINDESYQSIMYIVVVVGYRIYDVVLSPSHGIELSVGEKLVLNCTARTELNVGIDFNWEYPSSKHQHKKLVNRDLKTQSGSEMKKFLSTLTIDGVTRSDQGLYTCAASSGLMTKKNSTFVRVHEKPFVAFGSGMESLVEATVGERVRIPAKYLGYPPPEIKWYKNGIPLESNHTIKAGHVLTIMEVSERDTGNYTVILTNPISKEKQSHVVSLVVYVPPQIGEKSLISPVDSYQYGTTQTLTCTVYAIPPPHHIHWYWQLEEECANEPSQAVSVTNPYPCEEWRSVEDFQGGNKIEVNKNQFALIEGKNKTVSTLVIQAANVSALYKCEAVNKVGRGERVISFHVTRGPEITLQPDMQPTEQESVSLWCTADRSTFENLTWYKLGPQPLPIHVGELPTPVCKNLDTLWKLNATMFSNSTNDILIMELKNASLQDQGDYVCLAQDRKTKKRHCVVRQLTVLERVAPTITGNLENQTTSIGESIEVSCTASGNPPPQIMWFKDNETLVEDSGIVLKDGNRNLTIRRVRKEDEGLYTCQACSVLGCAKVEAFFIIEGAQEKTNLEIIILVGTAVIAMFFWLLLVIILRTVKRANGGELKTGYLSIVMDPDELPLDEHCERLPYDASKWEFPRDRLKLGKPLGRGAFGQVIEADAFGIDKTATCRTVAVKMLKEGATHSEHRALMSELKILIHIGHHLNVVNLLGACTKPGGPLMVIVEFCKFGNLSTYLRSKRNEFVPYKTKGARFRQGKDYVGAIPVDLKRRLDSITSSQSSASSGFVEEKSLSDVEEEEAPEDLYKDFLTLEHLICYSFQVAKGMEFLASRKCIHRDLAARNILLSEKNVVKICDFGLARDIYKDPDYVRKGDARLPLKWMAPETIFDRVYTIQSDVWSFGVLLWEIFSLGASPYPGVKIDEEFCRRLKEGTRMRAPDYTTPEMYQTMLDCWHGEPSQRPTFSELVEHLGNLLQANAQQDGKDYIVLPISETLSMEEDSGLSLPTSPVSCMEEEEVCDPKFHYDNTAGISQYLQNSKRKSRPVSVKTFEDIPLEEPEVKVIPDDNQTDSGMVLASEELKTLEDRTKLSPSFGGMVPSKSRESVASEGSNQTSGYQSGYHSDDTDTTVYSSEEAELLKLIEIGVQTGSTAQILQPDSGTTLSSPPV

SMILES | IC50 [1] [nM] | IC50 [2] [nM] | Selectivity index: folds more toxic regarding MCF-7 than VERO cells [2] [folds] | IC50 [3] [nM] | Selectivity index: folds toxic in HepG2 than in VERO cells [3] [folds] | selectivity class against MCF-7 [2] | other results
Oc1ccc(C2CC(c3ccc(Nc4nnc(-c5ccc(Cl)cc5)c5ccccc45)cc3)=NN2)cc1 (stereo not drawn) [Compound 3d, 4-(3-[4-{(4-[4-Chlorophenyl]phthalazin-1-yl)amino}phenyl]-4,5-dihydro-1H-pyrazol-5-yl)phenol] | 700 ± 50 | 740 ± 10 | 5.88 | 150 | 29.00 | – | –
Clc1ccc(-c2nnc(Nc3ccc(C4=NNC(c5ccc(Cl)cc5)C4)cc3)c3ccccc23)cc1 (stereo not drawn) [Compound 3b, 4-(4-Chlorophenyl)-N-(4-(5-(4-chlorophenyl)-4,5-dihydro-1H-pyrazol-3-yl)phenyl)phthalazin-1-amine] | 800 ± 50 | 830 ± 20 | 5.12 | – | 5.31 | – | –
COc1ccc(C2CC(c3ccc(Nc4nnc(-c5ccc(Cl)cc5)c5ccccc45)cc3)=NN2)cc1 (stereo not drawn) [Compound 3e, 4-(4-Chlorophenyl)-N-(4-[5-{4-methoxyphenyl}-4,5-dihydro-1H-pyrazol-3-yl]phenyl)phthalazin-1-amine] | 120 ± 20 | 80 ± 10 | 40.25 | – | 16.95 | – | –
Oc1ccccc1C1CC(c2ccc(Nc3nnc(-c4ccc(Cl)cc4)c4ccccc34)cc2)=NN1 (stereo not drawn) [Compound 3c, 2-(3-[4-{(4-[4-Chlorophenyl]phthalazin-1-yl)amino}phenyl]-4,5-dihydro-1H-pyrazol-5-yl)phenol] | 840 ± 50 | 880 ± 30 | 4.67 | 1250 ± 20 | 3.29 | moderate selectivity | selectivity class against HepG2 [3]: moderate selectivity
S=c1nc(-c2ccc(Nc3nnc(-c4ccc(Cl)cc4)c4ccccc34)cc2)cc(-c2ccc(Cl)cc2)[nH]1 [Compound 5b, 6-(4-Chlorophenyl)-4-(4-[{4-(4-chlorophenyl)phthalazin-1-yl}amino]phenyl)pyrimidin-2(1H)-thione] | 130 ± 30 | 110 ± 10 | 28.64 | 150 ± 10 | 21.00 | – | –
CNC(=O)c1cc(Oc2ccc(NC(=O)Nc3ccc(Cl)c(C(F)(F)F)c3)cc2)ccn1 [Sorafenib, sorafenib, reference compound] | – | 50 ± 10 | – | 30 ± 10 | – | – | –
O=c1nc(-c2ccc(Nc3nnc(-c4ccc(Cl)cc4)c4ccccc34)cc2)cc(-c2ccc(Cl)cc2)[nH]1 [Compound 4b, 6-(4-Chlorophenyl)-4-(4-[{4-(4-chlorophenyl)phthalazin-1-yl}amino]phenyl)pyrimidin-2(1H)-one] | 90 ± 20 | 60 ± 10 | 50.00 | 60 ± 10 | 50.00 | – | boost of Bax/Bcl2 ratio compared to the control [4]: approximately 8 folds; Gene expression fold change BAX/Bcl-2 ratio ([4]; 24 h, mean ± SEM): 8.25 ± 0.71; Gene expression fold change Bcl-2 [5]: 0.374 ± 0.02; boost of Bax level vs control [6]: approximately 3 folds; Gene expression fold change BAX ([6]; 24 h, mean ± SEM): 3.3282 ± 0.67; DNA content % G1 [7]: 53.96 ± 2.15%; DNA content % S [7]: 39.12 ± 1.92%; early apoptosis, folds over the control [8]: more than 25 folds; % Apoptosis Early ([8]; mean ± SEM): 15.06% and 15.06 ± 0.91%; % Apoptosis Late ([8]; mean ± SEM): 6.72 ± 0.31%; % Necrosis ([8]; mean ± SEM): 4.66% and 4.66 ± 0.19%
Clc1ccc(-c2nnc(Nc3ccc(C4=NNC(c5ccccc5)C4)cc3)c3ccccc23)cc1 (stereo not drawn) [Compound 3a, 4-(4-Chlorophenyl)-N-(4-(5-phenyl-4,5-dihydro-1H-pyrazol-3-yl)phenyl)phthalazin-1-amine] | 1250 ± 50 | 1160 ± 10 | 4.09 | 1270 ± 30 | 3.74 | moderate selectivity | selectivity class against HepG2 [3]: moderate selectivity

More lines, main results first:

IC50 [1] [nM] | SMILES | IC50 [2] [nM] | Selectivity index: folds more toxic regarding MCF-7 than VERO cells [2] [folds] | IC50 [3] [nM] | Selectivity index: folds toxic in HepG2 than in VERO cells [3] [folds] | selectivity class against MCF-7 [2] | other results
150 ± 30 | O=c1nc(-c2ccc(Nc3nnc(-c4ccc(Cl)cc4)c4ccccc34)cc2)cc(-c2ccccc2)[nH]1 [Compound 4a, 4-(4-[{4-(4-Chlorophenyl)phthalazin-1-yl}amino]phenyl)-6-phenylpyrimidin-2(1H)-one] | – | 25.00 | 290 ± 10 | 13.79 | – | –
750 ± 50 | S=c1nc(-c2ccc(Nc3nnc(-c4ccc(Cl)cc4)c4ccccc34)cc2)cc(-c2ccccc2)[nH]1 [Compound 5a, 4-(4-[{4-(4-Chlorophenyl)phthalazin-1-yl}amino]phenyl)-6-phenylpyrimidin-2(1H)-thione] | 860 ± 10 | 4.79 | 800 ± 20 | 5.15 | moderate selectivity | –
